Active and inactive are the calls of the source. The rule behind the calls is not given here.
B1: Sortase A (Staphylococcus aureus), Q9S446 (protein)
chain: MKKWTNRLMTIAGVVLILVAAYLFAKPHIDNYLHDKDKDEKIEQYDKNVKEQASKDKKQQAKPQIPKDKSKVAGYIEIPDADIKEPVYPGPATPEQLNRGVSFAEENESLDDQNISIAGHTFIDRPNYQFTNLKAAKKGSMVYFKVGNETRKYKMTSIRDVKPTDVGVLDEQKGKDKQLTLITCDDYNEKTGVWEKRKIFVATEVK

Columns and labels:
Papain (Carica papaya) = target: T1, Papain (Carica papaya) (UniProt P00784); assay: Inhibition of Carica papaya papain; set-up: concentration or dose not given beside the values; settings: concentration not given here
T1 sequence (whole entry): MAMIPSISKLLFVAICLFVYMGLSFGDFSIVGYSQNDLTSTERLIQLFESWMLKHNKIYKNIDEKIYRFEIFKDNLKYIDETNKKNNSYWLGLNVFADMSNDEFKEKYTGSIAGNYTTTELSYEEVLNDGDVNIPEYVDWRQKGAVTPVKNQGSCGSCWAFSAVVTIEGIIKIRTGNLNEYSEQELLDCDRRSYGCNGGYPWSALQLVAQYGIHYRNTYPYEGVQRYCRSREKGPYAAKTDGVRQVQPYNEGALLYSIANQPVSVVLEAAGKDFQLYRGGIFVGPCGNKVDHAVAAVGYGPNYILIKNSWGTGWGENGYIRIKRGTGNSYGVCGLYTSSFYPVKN

Bacillus anthracis = assay: (§1) Inhibition of Bacillus anthracis sortase A; set-up: concentration or dose not given beside the values; settings: concentration not given here
[1] = target: T2, Sortase A (Staphylococcus aureus) (UniProt Q9S446); assay: Inhibition of Staphylococcus aureus sortase A at 10 ng
T2 sequence (whole entry): B1 chain
How it was run: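 Purified S. aureus SrtA (2 μM) preincubated with 10 ng compound in DMSO for 1 h at 25 °C. FRET substrate a-LPETG-d was then added to 2 μM in 5 mM CaCl2, 150 mM NaCl, 50 mM Tris-HCl pH 7.5, and incubated 24 h at 37 °C. Fluorescence read at ex 320/em 420 nm. Screened in duplicate; % inhibition = 100 − (well/plate positive-control mean ×100).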

[2] = Inhibition of Bacillus anthracis sortase B
[3] = Inhibition of Bacillus anthracis sortase C
[4] = as §1
Sortase A = target: T3, Sortase A (Staphylococcus aureus, UniProt Q9S446); assay: (§2) Inhibition of Staphylococcus aureus sortase A
T3 sequence (Q9S446 whole entry): B1 chain

[5] = target: T2, Sortase A (Staphylococcus aureus); assay: as §2
[6] = substrate: CN(C)CCC(=O)c1cccs1; settings: Staphylococcus aureus; 50 uM
[7] = substrate: CN(C)CCC(=O)c1ccc(Cl)c(Cl)c1; settings: Staphylococcus aureus; 200 uM

Molecule | inhibition (Papain (Carica papaya)) [%] | inhibition (Bacillus anthracis) [%] | inhibition [1] [%] | also measured
CN(C)CCC(=O)c1cccc([N+](=O)[O-])c1 | 47.2 | 90.2 | 54.3 | 
O=C(CCN1CCOCC1)c1ccc(Cl)cc1 | 50.4 | 90.6 | 84.4 | 
CC1CCCN(CCC(=O)c2ccc(Br)cc2)C1 (stereo not given) | 33.8 | 83.7 | 56.9 | 
CN(C)CCC(=O)c1cccs1 | 19.1 | 90.7 | 54.8 | IC50 [2]: 34 µM; IC50 [3]: 15 µM; IC50 [4]: 4.8 µM; IC50 (Sortase A): 47 µM; Ki (Sortase A): 93.2 µM
C=CC(O)c1cccs1 (racemic) |  |  |  | Activity [5]: inactive
CCOC(=O)N1CCN(CCC(=O)c2ccc(Br)cc2)CC1 | 48.5 | 90.7 | 80.2 | 
O=C(CCN1CCOCC1)c1ccc(F)cc1 | 46.6 | 89.1 | 47.2 | 
CN(C)CCC(=O)c1ccc(Cl)c(Cl)c1 | 49.3 | 90.4 | 89.6 | IC50 [2]: 14 µM; IC50 [3]: 20 µM; IC50 (Sortase A): 15 µM; Ki (Sortase A): 15.7 µM
O=C(CCNc1ccccc1)c1cccc([N+](=O)[O-])c1 | 34 | 87.3 | 66 | 
CN(C)CCC(=O)c1ccc(S(C)(=O)=O)cc1 | 37.1 | 91.3 | 69.8 | 
C=CC(=O)c1cccs1 |  |  |  | Ki (Sortase A): 69 µM
Cc1ccc(C(=O)CCN2CCOCC2)cc1 | 31.2 | 88.9 | 56.9 | 
B1 |  |  |  | Km [6]: 5.8 µM; Vmax [6]: 88.8 s⁻¹; Km [7]: 5.91 µM; Vmax [7]: 58 s⁻¹

— ChEMBL document CHEMBL1145506, “Activation of inhibitors by sortase triggers irreversible modification of the active site” (J Biol Chem, 2007)
